Here are results for 1 molecule from ChEMBL document CHEMBL2057082, “Discovery of N-(4-methoxy-7-methylbenzo[d]thiazol-2-yl)isonicatinamide, ML293, as a novel, selective and brain penetrant positive allosteric modulator of the muscarinic 4 (M4) receptor” (Bioorg Med Chem Lett, 2012).

Active and inactive are the calls of the source. The calls are words filed in the database; no cut-off is given here.

The target of data set [1] is T1, Muscarinic acetylcholine receptor M5 (Homo sapiens) (UniProt P08912).
T1 sequence (whole entry): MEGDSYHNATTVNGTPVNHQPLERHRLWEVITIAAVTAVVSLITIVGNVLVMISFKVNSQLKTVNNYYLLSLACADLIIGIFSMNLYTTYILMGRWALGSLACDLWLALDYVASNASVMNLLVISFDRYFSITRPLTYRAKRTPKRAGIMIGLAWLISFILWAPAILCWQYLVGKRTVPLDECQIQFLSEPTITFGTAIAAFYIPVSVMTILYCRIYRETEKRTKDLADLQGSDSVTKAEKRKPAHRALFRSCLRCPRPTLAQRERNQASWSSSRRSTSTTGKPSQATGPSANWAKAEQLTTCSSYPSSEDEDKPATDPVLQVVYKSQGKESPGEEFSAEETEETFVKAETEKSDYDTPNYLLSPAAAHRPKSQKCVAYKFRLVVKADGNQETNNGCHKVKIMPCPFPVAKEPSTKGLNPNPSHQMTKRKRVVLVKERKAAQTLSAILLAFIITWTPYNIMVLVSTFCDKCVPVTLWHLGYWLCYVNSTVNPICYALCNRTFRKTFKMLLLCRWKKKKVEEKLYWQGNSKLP
Description: Activity at human M5 receptor expressed in CHO cells coexpressing Gqi5 assessed as effect on acetylcholine induced calcium mobilization up to 30 uM incubated for 144 secs prior to acetylcholine addition by Fluo-4-AM staining. It counts as functional, cell-based.

Data set [2] has as its target Muscarinic acetylcholine receptor M3 (Homo sapiens) (UniProt P20309). Description: Activity at human M3 receptor expressed in CHO cells coexpressing Gqi5 assessed as effect on acetylcholine induced calcium mobilization up to 30 uM incubated for 144 secs prior to acetylcholine addition by Fluo-4-AM staining. It counts as functional, cell-based.
For data set [3], the target named is T2, Muscarinic acetylcholine receptor M2 (Homo sapiens) (UniProt P08172).
T2 sequence (whole entry): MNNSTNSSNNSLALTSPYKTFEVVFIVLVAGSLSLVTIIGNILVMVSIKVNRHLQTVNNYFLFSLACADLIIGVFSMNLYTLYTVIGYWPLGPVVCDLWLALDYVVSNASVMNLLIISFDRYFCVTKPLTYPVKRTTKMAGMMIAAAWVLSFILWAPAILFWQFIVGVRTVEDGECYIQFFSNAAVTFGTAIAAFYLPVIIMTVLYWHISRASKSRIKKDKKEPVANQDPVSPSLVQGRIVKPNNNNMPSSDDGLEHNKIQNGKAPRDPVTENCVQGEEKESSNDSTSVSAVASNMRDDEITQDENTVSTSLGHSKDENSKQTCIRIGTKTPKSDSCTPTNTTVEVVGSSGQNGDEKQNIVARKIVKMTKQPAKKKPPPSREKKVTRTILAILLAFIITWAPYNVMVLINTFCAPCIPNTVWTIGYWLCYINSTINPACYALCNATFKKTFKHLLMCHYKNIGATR
The experiment in a line: Activity at human M2 receptor expressed in CHO cells coexpressing Gqi5 assessed as effect on acetylcholine induced calcium mobilization up to 30 uM incubated for 144 secs prior to acetylcholine addition by Fluo-4-AM staining. It counts as functional, cell-based. The procedure, abridged: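 Off-target mode: CHO-K1 lines stably expressing hM1, hM3 or hM5 (wild-type) or hM2 cotransfected with Gqi5, plated 15,000 cells/well, grown overnight at 37 °C. Fluo-4 AM loading 45 min at 37 °C in HBSS/20 mM HEPES/2.5 mM probenecid. Compound (up to 30 µM, 0.3% DMSO final) added 144 s before ACh. Calcium read kinetically at 37 °C.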

Data set [4] concerns the target T3, Muscarinic acetylcholine receptor M1 (Homo sapiens) (UniProt P11229).
T3 sequence (whole entry): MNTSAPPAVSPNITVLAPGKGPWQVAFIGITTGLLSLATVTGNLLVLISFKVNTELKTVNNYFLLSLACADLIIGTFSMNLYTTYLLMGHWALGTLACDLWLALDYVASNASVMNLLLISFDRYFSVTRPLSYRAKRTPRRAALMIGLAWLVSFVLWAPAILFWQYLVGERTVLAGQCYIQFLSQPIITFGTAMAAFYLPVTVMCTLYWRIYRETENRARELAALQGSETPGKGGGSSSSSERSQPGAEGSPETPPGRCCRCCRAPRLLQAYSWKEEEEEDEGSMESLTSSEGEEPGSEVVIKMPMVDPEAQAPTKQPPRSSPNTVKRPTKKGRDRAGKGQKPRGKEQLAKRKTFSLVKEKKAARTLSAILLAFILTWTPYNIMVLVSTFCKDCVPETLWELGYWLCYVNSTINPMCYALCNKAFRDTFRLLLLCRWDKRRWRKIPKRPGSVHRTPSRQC
Description: Activity at human M1 receptor expressed in CHO-K1 cells coexpressing Gqi5 assessed as effect on acetylcholine induced calcium mobilization up to 30 uM incubated for 144 secs prior to acetylcholine addition by Fluo-4-AM staining. The data set is classed as functional, cell-based.

Data set [5] addresses T4, Muscarinic acetylcholine receptor M4 (Homo sapiens) (UniProt P08173).
T4 sequence (whole entry): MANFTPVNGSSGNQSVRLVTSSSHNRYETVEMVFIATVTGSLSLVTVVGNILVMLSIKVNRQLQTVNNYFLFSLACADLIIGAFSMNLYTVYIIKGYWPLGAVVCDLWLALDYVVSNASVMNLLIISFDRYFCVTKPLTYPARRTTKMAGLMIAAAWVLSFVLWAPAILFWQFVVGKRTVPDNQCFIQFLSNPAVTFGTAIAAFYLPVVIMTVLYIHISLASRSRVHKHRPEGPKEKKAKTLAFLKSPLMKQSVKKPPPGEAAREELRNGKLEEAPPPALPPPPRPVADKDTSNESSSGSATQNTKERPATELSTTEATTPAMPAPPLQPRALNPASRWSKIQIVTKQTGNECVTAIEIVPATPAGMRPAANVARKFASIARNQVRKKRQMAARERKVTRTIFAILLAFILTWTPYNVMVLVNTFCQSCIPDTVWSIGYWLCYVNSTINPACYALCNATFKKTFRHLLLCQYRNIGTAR
The experiment in a line: Positive allosteric modulation of human M4 receptor expressed in CHO-K1 cells coexpressing Gqi5 assessed as potentiation of acetylcholine-mediated calcium mobilization incubated for 144 secs prior to acetylcholine addition by Fluo-4-AM staining relative to acetylcholine. It counts as functional, cell-based. The essentials:
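hM4-Gqi5 CHO-K1 cells, plated overnight, loaded with Fluo-4 AM (45 min, 37 °C). Compound (0.3% DMSO final) preincubated 144 s, then ACh EC20 added, and EC80 added 86 s later; 1 mM ACh wells for normalization. Calcium read at 37 °C, normalized to baseline and then to maximal ACh response. EC50 from four-parameter logistic fit; three independent determinations in triplicate.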

In data set [6] the target is T5, Muscarinic acetylcholine receptor M4 (Homo sapiens, UniProt P08173).
T5 sequence (P08173 whole entry): T4 sequence (whole entry)
The experiment in a line: Positive allosteric modulation of human M4 receptor expressed in CHO-K1 cells coexpressing Gqi5 assessed as potentiation of acetylcholine-mediated calcium mobilization incubated for 144 secs prior to acetylcholine addition by Fluo-4-AM staining. It counts as functional, cell-based. The essentials: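 hM4 stably cotransfected with chimeric Gqi5 in CHO-K1 cells. Cells plated overnight at 37 °C, loaded with Fluo-4 AM for 45 min at 37 °C in HBSS/20 mM HEPES/2.5 mM probenecid. Compound pretreated 144 s (0.3% DMSO final), then EC20 ACh, then EC80 ACh 86 s later; kinetic fluorescence at 37 °C.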

Data set [7] in a line: Drug uptake in rat brain assessed per gram of tissue at 10 mg/kg, po administered as single dose measured at 1 hr. The data set is classed as ADME, organism-based. On the set-up: dose 10 mg/kg, route oral. The conditions noted are these: read-out: Drug uptake. The procedure, abridged: (§1)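 Rats got a single 10 mg/kg oral dose. At a single 1 h time point, brain (ng/g tissue), plasma and hepatic portal vein concentrations were measured, giving brain:plasma and portal vein:plasma ratios. The portal vein:plasma ratio was taken as an indicator of the extent of oxidative metabolism.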

Data set [8] in a line: Drug uptake in rat hepatic portal vein at 10 mg/kg, po administered as single dose measured at 1 hr. It counts as ADME, organism-based. On the set-up: dose 10 mg/kg, route oral. The conditions noted are these: read-out: Drug uptake. The procedure, abridged:
as §1

The nature of data set [9]: Plasma concentration in rat at 10 mg/kg, po administered as single dose measured at 1 hr. The data set is classed as ADME, organism-based. On the set-up: dose 10 mg/kg, route oral. The procedure, abridged:
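Rats received a single 10 mg/kg oral dose. At 1 h, drug was measured in brain (ng/g), plasma and hepatic portal vein, and brain:plasma and HPV:plasma ratios were calculated.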

Data set [10] in a line: Plasma clearance in rat at 1mg/kg, iv. It counts as ADME, organism-based.
The nature of data set [11]: AUC in rat at 1 mg/kg, iv. The data set is classed as ADME, organism-based. The conditions noted are these: plasma. On the set-up: dose 1 mg/kg, route intravenous.
Data set [12] is described as follows: Volume of distribution at steady state in rat at 1 mg/kg, iv. Also noted: dose 1 mg/kg, route intravenous. The conditions noted are these: in vivo, read-out: Vdss. It counts as ADME, organism-based.
Data set [13] in a line: Mean residence time in rat at 1 mg/kg, iv. The data set is classed as ADME, organism-based. The conditions noted are these: in vivo. On the set-up: dose 1 mg/kg, route intravenous.
The nature of data set [14]: Half life in rat at 1 mg/kg, iv. On the set-up: dose 1 mg/kg, route intravenous. As to conditions: in vivo. The data set is classed as ADME, organism-based.
In a further data set the test system is Brain. The experiment in a line: Fraction unbound in rat brain homogenate. It counts as ADME, tissue-based. The procedure, abridged: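 Binding was measured in rat brain homogenate and reported as % unbound fraction.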
Data set [15] relates to Plasma. Description: Fraction unbound in human plasma. It counts as ADME, cell-free. The procedure, abridged: (§2)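 Plasma protein binding was measured by equilibrium dialysis in human and rat plasma and reported as % unbound.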
In data set [16] the test system is Plasma. Description: Fraction unbound in rat plasma. It counts as ADME, cell-free. The essentials: as §2
Data set [17] can be described thus: Intrinsic clearance in rat liver microsomes. The data set is classed as ADME, Microsome. As to conditions: read-out: CLH. The essentials: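 Intrinsic clearance was measured in human and rat hepatic microsomes to assess oxidative metabolism, with predicted hepatic clearance given in mL/min/kg.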

Sequence of Muscarinic acetylcholine receptor M3 (Homo sapiens) (P20309 whole entry, looked up): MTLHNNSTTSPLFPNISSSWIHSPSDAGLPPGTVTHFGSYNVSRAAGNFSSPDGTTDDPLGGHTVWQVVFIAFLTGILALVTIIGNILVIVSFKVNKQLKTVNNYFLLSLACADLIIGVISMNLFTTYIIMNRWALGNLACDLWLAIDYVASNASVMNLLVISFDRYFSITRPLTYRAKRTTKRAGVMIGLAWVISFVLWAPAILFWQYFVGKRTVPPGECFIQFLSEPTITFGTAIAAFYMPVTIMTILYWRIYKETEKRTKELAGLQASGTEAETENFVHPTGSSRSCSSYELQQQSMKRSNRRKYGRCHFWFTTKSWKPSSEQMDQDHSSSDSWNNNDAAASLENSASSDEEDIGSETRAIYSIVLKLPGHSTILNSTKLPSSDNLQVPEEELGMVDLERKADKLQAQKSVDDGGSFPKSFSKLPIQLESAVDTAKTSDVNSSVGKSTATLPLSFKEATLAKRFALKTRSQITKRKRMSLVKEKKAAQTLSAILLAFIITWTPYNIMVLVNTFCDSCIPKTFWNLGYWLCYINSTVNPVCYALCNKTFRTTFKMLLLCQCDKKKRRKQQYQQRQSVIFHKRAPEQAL

Regarding `COc1ccc(C)c2sc(NC(=O)c3ccncc3)nc12`, the result in data set [1], in data set [2], in [3] and in [4] was inactive. The %max in [5] is 65.2%. The EC50 in data set [6] is 1290 nM. Moreover, the concentration at 1 h in [7] was 3090 ng/g; in data set [8] it was 3070 ng/mL; in [9], 3740 ng/mL. Also, the clearance in data set [10] was determined as 11.5 mL/min/kg. The molecule further gave an AUC in data set [11] of 1440 ng·h/mL. Besides, in data set [12], the Vd was 0.97 L/kg. The mean residence time MRT in [13] is 1.42 h. Moreover, in [14], the half-life was determined as 57 min. Also, the Fu in the data set on Brain stood at 0.9%; in the data set on Plasma [15] it was 1%; in the data set on Plasma [16] it was 3.2%. In data set [17], the CLint scaled was found to be 48.5 mL/min/kg.
